Structures are written as SMILES. Active and inactive are the calls of the source. The calls are words filed in the database; no cut-off is given here.

Data set [1] relates to Escherichia coli. Kind of data set: Antibacterial activity against clinical isolate of Escherichia coli assessed as growth inhibition at 10 mg/ml after 16 to 20 hrs. It counts as functional, organism-based. In a few lines: (§1)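 Disc diffusion: sterile filter discs loaded with 10 µl of a 10 mg/ml compound solution were placed on evenly inoculated LB or minimal medium agar plates and incubated 16–20 h at 37 °C. Growth inhibition around each disc was scored qualitatively (weak, partial, or strong). Controls were 10 µl of 1 mg/ml ampicillin and DMSO.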

Data set [2] concerns Staphylococcus aureus. In words: Antibacterial activity against methicillin-resistant Staphylococcus aureus Mu50 assessed as growth inhibition at 10 mg/ml after 16 to 20 hrs. Format: functional, organism-based. Summed up:
(§2)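 Disc diffusion assay. Sterile filter discs soaked with 10 µl of a 10 mg/ml compound solution were placed on evenly inoculated LB or minimal medium agar, then incubated 16–20 h at 37 °C. Growth inhibition was scored by eye on a graded scale from strong inhibition through weak or partial inhibition to none. DMSO served as the negative control.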

Data set [3] has as its system Staphylococcus aureus. In words: Antibacterial activity against methicillin-resistant Staphylococcus aureus USA300 assessed as growth inhibition at 10 mg/ml after 16 to 20 hrs. Format: functional, organism-based. In a few lines:
as §2

The subject of data set [4] is Staphylococcus aureus. In words: Antibacterial activity against clinical isolate of Staphylococcus aureus assessed as growth inhibition at 10 mg/ml after 16 to 20 hrs. It counts as functional, organism-based. In a few lines: as §1
For data set [5], the system named is Pseudomonas aeruginosa. Kind of data set: Antibacterial activity against Pseudomonas aeruginosa PAO1 assessed as growth inhibition at 10 mg/ml after 16 to 20 hrs. Format: functional, organism-based. In a few lines: as §1
Data set [6] relates to Staphylococcus aureus. In words: Antibacterial activity against methicillin-resistant Staphylococcus aureus Mu50 assessed as growth inhibition at 10 mg/ml after 16 to 20 hrs in presence of 0.2 mM L-histidine. Format: functional, organism-based. Summed up: (§3)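 Histidine complementation disc assay. Discs soaked with 10 µl of a 10 mg/ml compound solution were placed on evenly inoculated minimal medium agar supplemented with 0.2 mM L-histidine, then incubated 16–20 h at 37 °C. Inhibition zones were scored by eye on a graded scale (strong, weak, partial, none).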

Data set [7] concerns Escherichia coli. Kind of data set: Antibacterial activity against Escherichia coli 1655 assessed as growth inhibition at 10 mg/ml after 16 to 20 hrs in presence of 0.2 mM L-histidine. Format: functional, organism-based. Summed up:
(§4)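 Histidine complementation: minimal medium agar plates were supplemented with 0.2mM L-histidine and evenly inoculated. Filter discs soaked with 10 µl of 10 mg/ml compound were applied, and plates were incubated 16–20 h at 37 °C. Inhibition was scored qualitatively. Ampicillin (10 µl, 1 mg/ml) and DMSO served as controls.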

The test system of data set [8] is Staphylococcus aureus. Kind of data set: Antibacterial activity against methicillin-resistant Staphylococcus aureus USA300 assessed as growth inhibition at 10 mg/ml after 16 to 20 hrs in presence of 0.2 mM L-histidine. It counts as functional, organism-based. In a few lines: as §3
In data set [9] the test system is Pseudomonas aeruginosa. In words: Antibacterial activity against Pseudomonas aeruginosa PAO1 assessed as growth inhibition at 10 mg/ml after 16 to 20 hrs in presence of 0.2 mM L-histidine. It counts as functional, organism-based. In a few lines:
as §4

Data set [10] is described as follows: Cytotoxicity against human CL1 cells expressing hTERT assessed as cell viability at 100 ug/ml after 24 hrs by trypan blue exclusion assay. Format: cell-based.
A short description of data set [11]: Cytotoxicity against human CL1 cells expressing hTERT assessed as cell viability at 100 ug/ml after 24 hrs by MTT assay. Format: cell-based. A general note: Tetrazolium dyes change colour on reduction, which living cells bring about.
Data set [12] relates to Escherichia coli. Kind of data set: Antibacterial activity against Escherichia coli 1655 assessed as growth inhibition at 10 mg/ml after 16 to 20 hrs. It counts as functional, organism-based. In a few lines: as §1
The subject of data set [13] is Staphylococcus aureus. Kind of data set: Antibacterial activity against methicillin-resistant Staphylococcus aureus USA300 assessed as growth inhibition at 1 mg/ml after 16 to 20 hrs in presence of 0.2 mM L-histidine. It counts as functional, organism-based. In a few lines:
(§5)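 Discs carrying 10 µl of a 1 mg/ml solution were placed on evenly inoculated minimal medium agar containing 0.2 mM L-histidine, then incubated 16–20 h at 37 °C. Inhibition zones were scored by eye as strong, weak, partial or none.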

Data set [14] concerns Escherichia coli. In words: Antibacterial activity against Escherichia coli 1655 assessed as growth inhibition at 1 mg/ml after 16 to 20 hrs. Format: functional, organism-based.
For data set [15], the system named is Staphylococcus aureus. In words: Antibacterial activity against methicillin-resistant Staphylococcus aureus Mu50 assessed as growth inhibition at 1 mg/ml after 16 to 20 hrs in presence of 0.2 mM L-histidine. It counts as functional, organism-based. In a few lines: as §5
For data set [16], the system named is Escherichia coli. In words: Antibacterial activity against clinical isolate of Escherichia coli assessed as growth inhibition at 1 mg/ml after 16 to 20 hrs. Format: functional, organism-based.
Data set [17] has as its system Staphylococcus aureus. In words: Antibacterial activity against methicillin-resistant Staphylococcus aureus USA300 assessed as growth inhibition at 1 mg/ml after 16 to 20 hrs. It counts as functional, organism-based. In a few lines: (§6)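 Disc diffusion assay. Filter discs carrying 10 µl of a 1 mg/ml solution were placed on evenly inoculated LB or minimal medium agar plates, then incubated 16–20 h at 37 °C. Growth inhibition was scored by eye on a graded scale (strong, weak, partial, none).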

For data set [18], the system named is Escherichia coli. Kind of data set: Antibacterial activity against Escherichia coli 1655 assessed as growth inhibition at 1 mg/ml after 16 to 20 hrs in presence of 0.2 mM L-histidine. Format: functional, organism-based.
For data set [19], the system named is Pseudomonas aeruginosa. Kind of data set: Antibacterial activity against Pseudomonas aeruginosa PAO1 assessed as growth inhibition at 1 mg/ml after 16 to 20 hrs in presence of 0.2 mM L-histidine. It counts as functional, organism-based.
Data set [20] concerns Staphylococcus aureus. In words: Antibacterial activity against clinical isolate of Staphylococcus aureus assessed as growth inhibition at 1 mg/ml after 16 to 20 hrs. It counts as functional, organism-based.
Data set [21] concerns Staphylococcus aureus. In words: Antibacterial activity against methicillin-resistant Staphylococcus aureus Mu50 assessed as growth inhibition at 1 mg/ml after 16 to 20 hrs. It counts as functional, organism-based. In a few lines:
as §6

In the case of `CN(C)c1ccc(/C=N/Nc2ccc(S(=O)(=O)O)cc2)cc1`, the outcome in data set [1], in [2], in [3] and in [4] was inactive.
As for `O=C(O)CCCNC[C@@H](O)Cn1c2ccccc2c2ccccc21`, the outcome in [2], in data set [6], in data set [3] and in data set [4] was Active. The result in data set [5], in [7], in [8] and in [9] was inactive. The Activity result in data set [10] is recorded as “Non-toxic”.
As to `Cc1c(OCC(=O)O)ccc2c(-c3ccccc3)cc(=O)oc12`, the result in [1], in [2], in data set [5], in [3], in [12] and in data set [4] was Active. Besides, the Activity entry in data set [11] and in [10] was “Non-toxic” in each case.
Regarding `CCc1cc(=O)oc2c3c(c(C)c(OCC(=O)O)c12)OC(C)(C)C=C3`, the outcome in data set [1], in data set [6], in data set [8] and in [4] was inactive. The outcome in data set [2], in data set [5], in data set [7], in data set [9] and in [12] was Active.
For the molecule `O=C(O)c1ccc([C@H](O)[C@@H](O)c2ccccc2)cc1`, the outcome in data set [2], in data set [3], in data set [12] and in data set [4] was Active. The result in data set [5] was inactive. For the same molecule, in data set [10], the Activity result is reported as “Toxic”.
On to `CCCCc1cc(=O)oc2c(C)c(O[C@H](C)C(=O)O)ccc12`, for which the result in data set [2], in [5], in data set [6], in data set [7], in data set [8] and in [9] was Active. Also, in data set [4], the result was Active. In addition, in data set [3], the outcome was inactive.
As to `O=C(O)C[C@H](NCc1ccco1)C(=O)Cc1ccc(Cl)cc1`, the outcome in [1], in data set [2], in data set [3], in [12] and in data set [4] was inactive.
For the molecule `C[C@@H](NC[C@@H](O)Cn1c2ccccc2c2ccccc21)C(=O)O`, the result in data set [1], in data set [2], in data set [5], in data set [3], in [12] and in data set [4] was inactive.
On to `CC1(C)S[C@@H]2[C@H](NC(=O)[C@H](N)c3ccccc3)C(=O)N2[C@H]1C(=O)O` [AMPICILLIN], for which the result in data set [13], in data set [14], in data set [15], in data set [16], in data set [17] and in [20] was Active. Besides, the result in [21] was Active. Also, the result in data set [18] and in data set [19] was inactive. Moreover, the Activity result in data set [10] is “Non-toxic”.
On to `O=C1Nc2ccc(Cl)cc2C(c2cccc(O)c2)=N[C@H]1O`, for which the outcome in [2], in data set [5], in data set [3] and in data set [12] was Active.
For the molecule `CCN(CCc1ccccc1)C(=O)CSc1ncccc1C(=O)O`, the outcome in data set [6] and in data set [8] was inactive. The result in [7], in data set [9] and in data set [12] was Active.
For `Cc1oc(C(=O)O)cc1COc1ccc2c3c(c(=O)oc2c1C)CCC3`, the outcome in data set [1], in data set [5], in data set [3] and in data set [12] was inactive. Further, the result in data set [2] and in data set [4] was Active.
For `CSCC[C@@H](NCC[C@H](O)c1ccccc1)C(=O)O`, the result in data set [1], in [2], in data set [3], in data set [12] and in data set [4] was inactive. In data set [5], the result was Active.
`CC(=O)C1=C(O)C(=O)N(CCC(=O)O)[C@@H]1c1ccc(C(C)C)cc1`: the result in [1], in data set [2], in data set [5], in [6], in data set [7] and in data set [8] was Active. In addition, the outcome in [9] and in data set [12] was Active. In addition, the result in data set [3] and in [4] was inactive.
Turning to `CC(=O)C1C(O)C(=O)N(c2ccc(C(=O)O)cc2)[C@H]1c1ccccc1` (stereo partly specified), the outcome in [1], in [2], in data set [5], in data set [3], in [12] and in data set [4] was Active. Moreover, the result in data set [6], in [7], in [8] and in [9] was inactive.
With `O=C(O)C[C@H](c1ccncc1)c1c[nH]c2ccccc12`, the result in data set [1], in data set [2], in [5], in [6], in data set [7] and in data set [8] was Active. The result in data set [9] and in data set [4] was Active. The result in data set [3] was inactive.
As to `Cc1ncc(CO)c(CNc2ccc(Oc3ccccc3)cc2)c1O`, the result in [2], in data set [5], in [3], in data set [12] and in data set [4] was Active. Further, in [10], the Activity entry is “Toxic”.
In the case of `O=C(O)c1cccc(NC(=O)[C@H]2CCCC[C@@H]2C(=O)O)c1`, the result in [1], in data set [2], in data set [3] and in data set [4] was inactive. In data set [5], the outcome was Active.

The values above are taken from ChEMBL document CHEMBL1250428, “Identification of novel bacterial histidine biosynthesis inhibitors using docking, ensemble rescoring, and whole-cell assays” (Bioorg Med Chem, 2010).
